Reference: ChEMBL document CHEMBL3774359, “Synthesis of benzofuran derivatives as selective inhibitors of tissue-nonspecific alkaline phosphatase: effects on cell toxicity and osteoblast-induced mineralization” (Bioorg Med Chem Lett, 2016)
Active and inactive are the calls of the source. The rule behind the calls is not given here.

Tests used:
[1] = biological target: T1, Alkaline phosphatase, tissue-nonspecific isozyme (Homo sapiens) (UniProt P05186); assay: Inhibition of TNAP in human Saos2 cells assessed as reduction of ascorbic acid and beta-glycerophosphate-induced mineralization at 20 to 40 uM after 6 days by alizarin red-s staining based assay; assay type: cell-based; details: SAOS-2
T1 sequence (whole entry): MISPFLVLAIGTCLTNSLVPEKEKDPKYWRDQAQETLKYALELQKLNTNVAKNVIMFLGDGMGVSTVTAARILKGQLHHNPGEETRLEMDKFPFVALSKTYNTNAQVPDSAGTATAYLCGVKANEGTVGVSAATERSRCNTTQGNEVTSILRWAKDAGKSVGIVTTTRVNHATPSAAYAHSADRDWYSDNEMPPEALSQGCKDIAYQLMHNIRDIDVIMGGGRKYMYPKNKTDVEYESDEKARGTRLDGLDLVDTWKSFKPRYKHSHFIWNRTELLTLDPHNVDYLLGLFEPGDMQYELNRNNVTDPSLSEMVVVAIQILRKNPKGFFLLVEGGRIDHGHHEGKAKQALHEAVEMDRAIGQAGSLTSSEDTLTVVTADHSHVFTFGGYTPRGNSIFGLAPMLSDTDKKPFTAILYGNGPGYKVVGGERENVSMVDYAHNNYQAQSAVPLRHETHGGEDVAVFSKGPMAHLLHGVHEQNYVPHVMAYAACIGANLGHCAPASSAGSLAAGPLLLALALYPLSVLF
In short: (§1)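 Saos-2 cells and mouse primary osteoblasts received ascorbic acid plus β-glycerophosphate to stimulate differentiation and mineralization, with or without inhibitor. Mineral was quantified by Alizarin Red-S staining and expressed as percent of a control containing DMSO 0.1% (mL:mL) without inhibitor. Experiments were repeated in triplicate for each inhibitor (n = 9).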

[2] = Inhibition of porcine kidney TNAP using para-nitrophenylphosphate as substrate preincubated for 10 mins at pH 7.8 followed by substrate addition; parameters: species or system Sus scrofa
[3] = Inhibition of porcine kidney TNAP using para-nitrophenylphosphate as substrate preincubated for 10 mins at pH 7.8 followed by substrate addition
[4] = Cytotoxicity against mouse MOVAS1 cells assessed as reduction in cell viability at 10 to 40 uM after 3 days by MTT assay; assay type: cell-based; details: movas1, 72 h
In short: (§2)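 Cells (human osteoblast-like Saos-2 and MG63, mouse vascular smooth muscle line MOVAS-1, mouse primary osteoblasts) were incubated with or without inhibitor for 3 days. Viability was read by MTT assay.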

[5] = biological target: T2, Alkaline phosphatase, tissue-nonspecific isozyme (Mus musculus) (UniProt P09242); assay: Inhibition of TNAP in C57BL/6J mouse primary osteoblasts assessed as reduction of ascorbic acid and beta-glycerophosphate-induced mineralization at 10 uM after 6 days by alizarin red-s staining based assay relative to control; in short: as §1
T2 sequence (whole entry): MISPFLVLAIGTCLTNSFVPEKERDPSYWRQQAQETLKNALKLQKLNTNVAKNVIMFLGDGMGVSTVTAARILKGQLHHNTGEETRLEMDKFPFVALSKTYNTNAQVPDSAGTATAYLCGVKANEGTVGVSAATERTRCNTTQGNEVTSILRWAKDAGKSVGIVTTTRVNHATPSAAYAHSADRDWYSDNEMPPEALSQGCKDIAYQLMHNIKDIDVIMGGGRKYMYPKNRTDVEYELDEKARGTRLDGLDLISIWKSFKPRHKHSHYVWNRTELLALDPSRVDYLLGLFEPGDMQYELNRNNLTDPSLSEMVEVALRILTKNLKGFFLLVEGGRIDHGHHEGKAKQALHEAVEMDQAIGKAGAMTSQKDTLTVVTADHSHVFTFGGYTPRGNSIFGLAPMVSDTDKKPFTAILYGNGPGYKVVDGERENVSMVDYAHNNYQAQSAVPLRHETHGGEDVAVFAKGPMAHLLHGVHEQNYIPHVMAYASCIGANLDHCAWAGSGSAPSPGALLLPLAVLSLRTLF

[6] = biological target: T3, Intestinal-type alkaline phosphatase (Bos taurus, UniProt P19111); assay: Inhibition of bovine intestinal alkaline phosphatase using para-nitrophenylphosphate as substrate preincubated for 10 mins at pH 10.4 followed by substrate addition
[7] = biological target: T4, Alkaline phosphatase, placental type (Homo sapiens, UniProt P05187); assay: Inhibition of human placental alkaline phosphatase using para-nitrophenylphosphate as substrate preincubated for 10 mins at pH 7.8 followed by substrate addition
[8] = organism: Sus scrofa; assay: Uncompetitive inhibition of porcine kidney TNAP using para-nitrophenylphosphate as substrate preincubated for 10 mins at pH 7.8 to 10.4 followed by substrate addition
[9] = Inhibition of porcine kidney TNAP using para-nitrophenylphosphate as substrate preincubated for 10 mins at pH 10.4 followed by substrate addition
[10] = Cytotoxicity against mouse primary osteoblasts assessed as reduction in cell viability at 10 to 40 uM after 3 days by MTT assay; assay type: cell-based; details: osteoblast, 72 h; in short: as §2
[11] = Cytotoxicity against human MG63 cells assessed as reduction in cell viability at 10 to 40 uM after 3 days by MTT assay; assay type: cell-based; details: mg-63, 72 h; in short: as §2
[12] = Cytotoxicity against human Saos2 cells assessed as reduction in cell viability at 10 to 40 uM after 3 days by MTT assay; assay type: cell-based; details: saos-2, 72 h; in short: as §2
[13] = biological target: T3, Intestinal-type alkaline phosphatase; assay: Inhibition of bovine intestinal alkaline phosphatase using para-nitrophenylphosphate as substrate preincubated for 10 mins at pH 7.8 followed by substrate addition
[14] = biological target: T4, Alkaline phosphatase, placental type; assay: Inhibition of human placental alkaline phosphatase using para-nitrophenylphosphate as substrate preincubated for 10 mins at pH 10.4 followed by substrate addition
[15] = biological target: T2, Alkaline phosphatase, tissue-nonspecific isozyme (Mus musculus); details: C57BL/6J, 10 to 40 uM

T4 sequence (P05187 whole entry): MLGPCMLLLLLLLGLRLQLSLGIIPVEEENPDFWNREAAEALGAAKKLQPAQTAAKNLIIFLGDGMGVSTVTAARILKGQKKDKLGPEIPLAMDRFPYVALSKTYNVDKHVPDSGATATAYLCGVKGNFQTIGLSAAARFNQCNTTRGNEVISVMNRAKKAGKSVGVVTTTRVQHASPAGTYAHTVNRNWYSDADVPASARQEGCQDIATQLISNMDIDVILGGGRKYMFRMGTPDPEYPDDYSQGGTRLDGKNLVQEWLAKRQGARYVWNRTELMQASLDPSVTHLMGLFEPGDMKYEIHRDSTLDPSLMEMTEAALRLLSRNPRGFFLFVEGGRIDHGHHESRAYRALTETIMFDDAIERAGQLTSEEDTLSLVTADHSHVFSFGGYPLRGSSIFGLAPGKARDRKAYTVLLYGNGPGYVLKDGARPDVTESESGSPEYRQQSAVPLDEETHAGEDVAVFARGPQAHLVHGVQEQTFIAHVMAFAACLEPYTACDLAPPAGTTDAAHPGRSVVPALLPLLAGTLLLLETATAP
T3 sequence (P19111 whole entry): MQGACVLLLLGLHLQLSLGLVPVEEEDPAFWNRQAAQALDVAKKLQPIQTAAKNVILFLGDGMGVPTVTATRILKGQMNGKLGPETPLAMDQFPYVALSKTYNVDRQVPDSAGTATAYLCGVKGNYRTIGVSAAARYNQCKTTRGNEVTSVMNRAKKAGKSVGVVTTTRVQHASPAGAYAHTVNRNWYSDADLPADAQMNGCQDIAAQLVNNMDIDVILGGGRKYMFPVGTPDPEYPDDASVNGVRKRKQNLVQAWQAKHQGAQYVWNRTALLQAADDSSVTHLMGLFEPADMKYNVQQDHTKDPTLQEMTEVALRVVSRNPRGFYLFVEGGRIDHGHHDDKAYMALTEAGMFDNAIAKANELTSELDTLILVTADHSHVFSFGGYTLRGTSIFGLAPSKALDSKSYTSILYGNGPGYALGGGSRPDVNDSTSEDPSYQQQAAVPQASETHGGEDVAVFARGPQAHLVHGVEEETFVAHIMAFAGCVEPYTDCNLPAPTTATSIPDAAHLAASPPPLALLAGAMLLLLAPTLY

Structure (SMILES) | inhibition [1] | Ki [2] | IC50 [3] | Activity [4] | inhibition [5] | IC50 [6] | IC50 [7] | inhibition [8] | IC50 [9] | Activity [10] | Activity [11] | Activity [12] | IC50 [13] | IC50 [14] | inhibition [15]
C1=CN2CC(c3cc4ccccc4o3)N=C2S1 (centres undefined) | Active | 32 µM | 124 µM | Non-toxic | 20% | > 400 µM | > 400 µM | Active | 28 µM | Non-toxic | Non-toxic | Non-toxic | > 400 µM | > 400 µM | –
c1ccc([C@H]2CN3CCSC3=N2)cc1 [LEVAMISOLE] | – | 47 µM | 256 µM | – | – | > 400 µM | > 400 µM | – | 41 µM | – | – | – | > 400 µM | > 400 µM | inactive
N=c1sccn1CC(O)c1cc2ccccc2o1 (centres undefined) | – | – | > 400 µM | – | – | > 400 µM | > 400 µM | – | > 400 µM | – | – | – | > 400 µM | > 400 µM | –
N=c1sccn1CC(=O)c1cc2ccccc2o1 | – | – | > 400 µM | – | – | > 400 µM | > 400 µM | – | > 400 µM | – | – | – | > 400 µM | > 400 µM | –
